The values below come from ChEMBL document CHEMBL4373637, “Synthesis of bicyclic 1,4-thiazepines as novel anti-Trypanosoma brucei brucei agents” (Medchemcomm, 2019).

One data set concerns J774. Briefly: Cytotoxicity against mouse J774 cells assessed as reduction in cell viability after 24 hrs by WST-1 assay. The class given is cell-based. As to conditions: J774, 24 h. In a few lines:
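Mouse J774 macrophages grown in DMEM with 10% FCS at 37 °C and 5% CO2. Viability was read with WST-1 at 6 concentrations, in triplicate, and expressed relative to the DMSO-treated control.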

Data set [1] can be described thus: Selectivity index, ratio of EC50 for mouse J774 cells to EC50 for antitrypanosomal activity against Trypanosoma brucei brucei 427. The class given is toxicity. The following applies: read-out: Ratio EC50.
The subject of data set [2] is Trypanosoma brucei brucei. Briefly: Antitrypanosomal activity against Trypanosoma brucei brucei 427 assessed as parasite death at 5 uM after 24 hrs by PI-staining based flow cytometry analysis relative to control. The class given is functional. An outline of the steps: (§1)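 Bloodstream-form T. b. brucei strain 427 grown in HMI-9 with 10% FBS at 37 °C and 5% CO2. Exponential-phase parasites were seeded at 5 x 10⁵/mL and given compound from DMSO stocks, alongside 1% DMSO and nifurtimox control wells. After 24 h, aliquots were diluted into PBS with 1% glucose (pH 7.4) and propidium iodide and counted by flow cytometry (ex 488 nm). Viability (%) = 100 × cells treated / cells in DMSO control.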

For data set [3], the target named is T1, Thioredoxin glutathione reductase (Echinococcus granulosus) (UniProt Q869D7).
T1 sequence (whole entry): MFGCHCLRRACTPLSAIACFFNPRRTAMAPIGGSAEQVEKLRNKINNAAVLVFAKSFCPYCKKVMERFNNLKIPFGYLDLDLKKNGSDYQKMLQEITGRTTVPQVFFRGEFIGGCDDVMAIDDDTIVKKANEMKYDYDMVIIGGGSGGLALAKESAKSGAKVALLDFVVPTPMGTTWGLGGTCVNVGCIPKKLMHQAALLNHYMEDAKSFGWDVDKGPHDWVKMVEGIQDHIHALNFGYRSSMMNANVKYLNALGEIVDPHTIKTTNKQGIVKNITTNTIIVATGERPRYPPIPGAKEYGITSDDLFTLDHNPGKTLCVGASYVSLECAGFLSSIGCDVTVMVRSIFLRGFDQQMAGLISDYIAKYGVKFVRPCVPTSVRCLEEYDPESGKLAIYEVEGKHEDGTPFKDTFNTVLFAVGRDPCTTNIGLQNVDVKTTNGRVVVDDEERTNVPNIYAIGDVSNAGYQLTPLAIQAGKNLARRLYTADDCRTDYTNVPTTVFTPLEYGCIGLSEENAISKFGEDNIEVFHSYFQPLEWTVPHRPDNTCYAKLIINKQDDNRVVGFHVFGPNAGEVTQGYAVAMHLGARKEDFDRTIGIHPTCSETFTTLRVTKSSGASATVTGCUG
Description: Inhibition of wild type recombinant Echinococcus granulosus TGR at 50 uM preincubated for NADPH followed by compound addition and measured after 3 mins by spectrophotometric analysis relative to control. An outline of the steps:
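Recombinant wild-type E. granulosus TGR (1 nM) in 50 mM phosphate, 1 mM EDTA, pH 7, with 100 µM NADPH. Enzyme was preincubated for 3 min with NADPH and inhibitor at 50 µM (from a 100 mM DMSO stock). The reaction was started with 5 mM DTNB, and TNB formation was followed at 412 nm for 3 min. Runs were in duplicate, with controls lacking enzyme and lacking inhibitor.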

Data set [4] deals with Nippostrongylus brasiliensis. Briefly: Antiparasitic activity against Nippostrongylus brasiliensis L4 assessed as parasite death at 20 uM relative to control. It is filed as functional.
The next data set has as its system Caenorhabditis elegans. Description: Antiparasitic activity against Caenorhabditis elegans assessed as inhibition of parasite motility at 100 uM after 17.5 hrs by motility assay relative to control. The class given is functional. In a few lines:
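About 80 synchronized L4 worms per well in K buffer with 0.015% BSA. Motility was first recorded for 30 min to set 100%. Compound was then added at 100 µM in 1% DMSO, and motility was tracked automatically for 17.5 h. Mean motility at the final time was compared with 1% DMSO control wells. Eight replicates.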

The test system of data set [5] is Trypanosoma brucei brucei. Description: Antitrypanosomal activity against Trypanosoma brucei brucei 427 assessed as parasite death after 24 hrs by PI-staining based flow cytometry analysis. The class given is functional, organism-based. As to conditions: Trypanosoma brucei, 427, 24 h. An outline of the steps:
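Bloodstream-form T. b. brucei 427, cell line 449, carrying a redox biosensor, grown in HMI-9 with 10% FBS at 37 °C and 5% CO2. Exponential-phase cells at 5 x 10^5/mL were exposed to compound for 24 h; the control was 1% DMSO. Cells were then diluted into PBS with 1% glucose (pH 7.4) and propidium iodide, and analysed by flow cytometry (ex 488 nm). Viability was expressed as % of DMSO-control cell number.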

The subject of data set [6] is Trypanosoma brucei brucei. Briefly: Antitrypanosomal activity against Trypanosoma brucei brucei 427 assessed as parasite death at 30 uM after 24 hrs by PI-staining based flow cytometry analysis relative to control. It is filed as functional. In a few lines:
as §1

On to `CC1CS(=O)(=O)CCN1/N=C/c1ccc([N+](=O)[O-])o1` (stereo not drawn) [NIFURTIMOX], for which, in the data set on J774, the EC50 was determined as 150 µM. Moreover, in data set [1], the selectivity ratio is 10.

Regarding `CCOC(=O)C1=C(C(=O)OCC)C2CSC(CS1)N2Cc1ccc(F)cc1` (stereo not drawn), the Activity is listed as 12.7% in data set [2], 47.6% in data set [4] and 99.4% in data set [6]. In data set [3], the inhibition amounted to 41%. Also, the inhibition at 100 µM in the data set on Caenorhabditis elegans was found to be 26%. Besides, the EC50 stood at 64.4 µM in the data set on J774 and 17.8 µM in data set [5]. Besides, the selectivity ratio in data set [1] is 3.6.

As to `CCOC(=O)C1=C(C(=O)OCC)C2CSC(CS1)N2CCCC(=O)OCc1c(-c2ccccc2)no[n+]1[O-]` (stereo not drawn), the Activity in data set [2] is on record as 60.4%; in data set [6] it was 97.8%. The inhibition in data set [3] stood at 0%. For the same compound, the inhibition at 100 µM in the data set with Caenorhabditis elegans was 22%. Moreover, the results for the EC50 (in the data set on J774; in data set [5]) were > 200 µM and 2.8 µM, respectively. In addition, the selectivity ratio in data set [1] is > 71.

Consider `COC(=O)C1=C(C(=O)c2ccc(Cl)cc2)C2CSC(CS1)N2Cc1ccccc1` (stereo not drawn), for which the Activity is listed as 3.4% in data set [2], 20.5% in data set [4] and 57.5% in data set [6]. Besides, in data set [3], the inhibition was 0%. Moreover, the inhibition at 100 µM with Caenorhabditis elegans came to 51%.

In the case of `COC(=O)C1=C(C(=O)c2ccc(Cl)cc2)C2CSC(CS1)N2Cc1ccc(OC)cc1` (stereo not drawn), the Activity in data set [2] is 0%; in data set [4], 27.6%; in data set [6], 95.9%. Besides, the inhibition in data set [3] was 29%. For the same compound, the inhibition at 100 µM in the data set with Caenorhabditis elegans is 3%. The EC50 in the data set with J774 worked out at 9.7 µM; in data set [5], 16.4 µM. In data set [1], the selectivity ratio is 0.6.

Turning to `CCOC(=O)C1=C(C(=O)OCC)C2CSC(CS1)N2Cc1ccc(OC)cc1` (stereo not drawn), the results for the Activity in data set [2], in data set [4] and in data set [6] were 3%, 13.8% and 97.7%, respectively. Besides, in data set [3], the inhibition was 36%. Moreover, in the data set on Caenorhabditis elegans, the inhibition at 100 µM worked out at 50%. Besides, the figures for the 50% effective concentration (EC50) (in the data set with J774; in data set [5]) were > 200 µM and 18 µM, respectively. Besides, the selectivity ratio in data set [1] was > 11.

Regarding `CCCSc1ccc2[nH]c(NC(=O)OC)nc2c1` [ALBENDAZOLE], in data set [4], the Activity worked out at 100%.

For `CCOC(=O)C1=C(C(=O)OCC)C2CSC(CS1)N2Cc1ccccc1` (stereo not drawn), the results for the Activity in data set [2], in data set [4] and in data set [6] were 3.5%, 5.9% and 98.8%, respectively. In addition, the inhibition in data set [3] turned out to be 0%. In the data set with Caenorhabditis elegans, the inhibition at 100 µM was found to be 20%. Further, the half-maximal effective concentration (EC50) came to 200 µM in the data set on J774 and 18.9 µM in data set [5]. In addition, the selectivity ratio in data set [1] came to 10.

For `O=C(OCc1c(-c2ccccc2)no[n+]1[O-])C1=C(C(=O)c2ccc(Cl)cc2)C2CSC(CS1)N2Cc1ccccc1` (stereo not drawn), the figures for the Activity in data set [2] and in data set [6] were 89.4% and 97.7%, respectively. The inhibition in data set [3] is 0%. For the same compound, the values for the EC50 (in the data set on J774; in data set [5]) were 3.1 µM and 2.5 µM, respectively. In data set [1], the selectivity ratio worked out at 1.2.

On to `O=C(OCc1c(-c2ccccc2)no[n+]1[O-])C1=C(C(=O)OCc2c(-c3ccccc3)no[n+]2[O-])C2CSC(CS1)N2Cc1ccccc1` (stereo not drawn), for which the Activity was found to be 12.2% in data set [2] and 23.3% in data set [6].

Regarding `CCOC(=O)C1=C(C(=O)OCC)C2CSC(CS1)N2Cc1ccc(Cl)cc1` (stereo not drawn), the Activity in data set [2] stood at 2.4%; in data set [4], 17.1%; in data set [6] it was 97.3%. The inhibition in data set [3] is 0%. Besides, the inhibition at 100 µM with Caenorhabditis elegans is 37%. The figures for the concentration for a half-maximal effect (EC50) (with J774; in data set [5]) were > 200 µM and 8 µM, respectively. In data set [1], the selectivity ratio is > 25.

Turning to `COC(=O)C1=C(C(=O)c2ccc(Cl)cc2)C2CSC(CS1)N2CCO` (stereo not drawn), the Activity came out at 1.8% in data set [2], 20.6% in data set [4] and 3.6% in data set [6]. Moreover, the inhibition in data set [3] is 0%. Besides, the inhibition at 100 µM in the data set with Caenorhabditis elegans is 18%.
